{"source": "ChEMBL document CHEMBL5104224", "about": "“Alkyltriphenylphosphonium turns naphthoquinoneimidazoles into potent membrane depolarizers against mycobacteria” (RSC Med Chem, 2022)", "key": {"[1]": {"assay": "Selectivity index, ratio of IC50 for cytotoxicity against African green monkey Vero E6 cells to MIC50 for antimycobacterial activity against Mycobacterium tuberculosis H37Rv ATCC 27294", "type": "toxicity, cell-based, Vero C1008", "conditions": "read-out: Selectivity Index", "how_it_was_run": "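SI is the ratio of a Vero E6 IC50 to an H37Rv MIC50. Vero E6 cells in DMEM + 10% heat-inactivated FBS, 1% penicillin; 30,000 cells/well, 24 h adherence, then compound for 48 h (0.5% DMSO), 37°C, 5% CO2. MTS read at 490 nm after 3 h; IC50 from sigmoidal viability fit, ≥3 determinations. MIC50 by broth dilution: 50% growth inhibition versus drug-free control.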"}, "[2]": {"assay": "Selectivity index, ratio of IC50 for cytotoxicity against African green monkey Vero E6 cells to MIC50 for antimycobacterial activity against Mycobacterium bovis BCG ATCC 35734", "type": "toxicity, cell-based, Vero C1008", "conditions": "read-out: Selectivity Index"}, "[3]": {"assay": "Aqueous solubility of compound at pH 7.4 measured after 24 hrs", "type": "physicochemical", "conditions": "buffer", "how_it_was_run": "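Stock in DMSO diluted to 100 μM in Universal buffer pH 7.4 with 1% DMSO. Agitated on filter plates for 24 h at 25°C, then filtered and the filtrate diluted with acetonitrile. Concentration read by UV absorbance against calibration curves made in buffer/acetonitrile 80:20. At least 3 occasions, using different stocks.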"}}}
{"smiles": "Cc1nc2c(n1CCCCCCCCC[P+](c1ccccc1)(c1ccccc1)c1ccccc1)C(=O)c1ccccc1C2=O", "values": [{"measurement": "selectivity ratio", "setting": "[1]", "value": 34}, {"measurement": "selectivity ratio", "setting": "[2]", "value": 21}]}
{"smiles": "Cc1nc2c(n1CCCCCCCCCCC[P+](c1ccccc1)(c1ccccc1)c1ccccc1)C(=O)c1ccccc1C2=O", "values": [{"measurement": "selectivity ratio", "setting": "[1]", "value": 5}, {"measurement": "selectivity ratio", "setting": "[2]", "value": 11}]}
{"smiles": "CCCCn1c2c([n+](C3CCC4(CCCCC4)CC3)c1C)C(=O)c1ccccc1C2=O.[Br-]", "values": [{"measurement": "solubility at 24 h", "setting": "[3]", "value": 118, "unit": "µM"}]}
{"smiles": "CCCCCCCCn1c2c([n+](CCCC)c1C)C(=O)c1ccccc1C2=O.[Br-]", "values": [{"measurement": "solubility at 24 h", "setting": "[3]", "value": 118, "unit": "µM"}]}
{"smiles": "Cc1nc2c(n1CCCCCCCCCCC[P+](C1CCCCC1)(C1CCCCC1)C1CCCCC1)C(=O)c1ccccc1C2=O", "values": [{"measurement": "selectivity ratio", "setting": "[2]", "value": 7}]}
